Only some compounds are listed: those with a hit (about 1.8% of all), similar ones and a draw of the others.
NPY-Y2 PAM-ag: potentiates or activates human NPY-Y2 receptor. 220,000 compounds, 0.45% hits. cells expressing NPY-Y2, potentiator/agonist read-out. activation, % at 3.6 µM; in the data active means activation above about 27%;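 further: cells stimulated with NPY near EC25 plus isoproterenol at EC100; 0% = vehicle plus submaximal agonist and 100% = vehicle plus saturating agonist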
Target sequence (P49146 whole entry, looked up): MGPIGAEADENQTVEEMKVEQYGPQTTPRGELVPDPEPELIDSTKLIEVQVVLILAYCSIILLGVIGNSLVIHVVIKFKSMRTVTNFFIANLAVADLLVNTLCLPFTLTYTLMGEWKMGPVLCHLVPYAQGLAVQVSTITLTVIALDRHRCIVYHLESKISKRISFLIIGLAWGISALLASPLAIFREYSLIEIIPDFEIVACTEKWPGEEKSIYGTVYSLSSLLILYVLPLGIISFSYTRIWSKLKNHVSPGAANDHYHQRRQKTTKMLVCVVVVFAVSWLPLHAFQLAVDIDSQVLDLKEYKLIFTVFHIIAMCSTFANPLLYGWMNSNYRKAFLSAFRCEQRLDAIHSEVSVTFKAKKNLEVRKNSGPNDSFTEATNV
NPY-Y2 antag: NPY-Y2 (human) receptor antagonism; P49146; inhibition, % at 2.7 µM; NPY-Y2 expressing cells, antagonist mode; 140,000 compounds, 0.99% hits; in the data active means inhibition above about 17%;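 further: 0% = vehicle with agonist challenge and 100% = reference antagonist with challenge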
NPY1 pot ag: human NPY-Y1 potentiation or agonism, primary screen; P25929; activation, % at 3.6 µM; NPY-Y1 expressing cells, potentiator/agonist activation; 220,000 compounds, 0.37% hits; AID 1304; in the data active means activation above about 33%, passing the limit was not always enough;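 further: cells stimulated with NPY at EC10 then isoproterenol at EC100; 0% = low agonist plus stimulus and 100% = saturating agonist plus stimulus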
NPY-Y1 antag: antagonists of human neuropeptide Y receptor Y1; HEK293-CNG Y1 cells, membrane potential fluorescence; NPY at EC95, then isoproterenol; inhibition, % at 3.6 µM; 200,000 compounds, 1% hits; AID 1040;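 active means inhibition above the campaign mean inhibition of all tested compounds plus 3 SD, cut at about 20% in these data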;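 further: 0% = DMSO wells given NPY plus isoproterenol and 100% = isoproterenol alone without NPY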
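System: HEK293 cells with Y1 receptor plus CNG channel / Probe or stimulus: NPY 25 nM then isoproterenol 1 µM plus Ro 20-1724 25 µM / Compound: one concentration, 3.6 µM, in 0.4% DMSO / Schedule: compound incubation 1 h at room temperature, readout 45 min post-stimulation / Measured by: membrane potential fluorescence / Read-out: % inhibition of NPY effect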
NPY-Y2 confirm: confirmation of human NPY-Y2 receptor potentiators or agonists. cell-based NPY-Y2 potentiator/agonist assay. AID 1539. 450 compounds, 20% hits. shares compounds with NPY-Y2 PAM-ag. activation, % at 3.6 µM; in the data active means activation above about 33%
NPY-Y1 potentiator: counter-screen for NPY-Y2 potentiators or agonists: NPY-Y1 potentiators or agonists. shares compounds with NPY-Y2 PAM-ag. Y1 HEK293-CNG cells, membrane potential fluorescence. activation, % at 3.6 µM. 450 compounds, 20% hits; in the data active means activation above about 45%;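 further: cells stimulated with submaximal NPY then isoproterenol with phosphodiesterase inhibitor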
NPY-Y1 ag 2: activates human NPY-Y1, counter-screen for NPY-Y2 potentiators; shares compounds with NPY-Y2 PAM-ag; AID 1702; activation, % at 3.6 µM; 450 compounds, 37% hits; HEK293 Y1-CNGC, membrane potential fluorescence, agonism;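 active means activation above the mean of DMSO-only control wells plus 3 SD, cut at about 18% in these data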;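 further: cells stimulated with 1 µM isoproterenol plus the PDE inhibitor Ro 20-1724; 0% = isoproterenol with DMSO and no NPY and 100% = 40 nM NPY; Y1 agonists lower the membrane potential dye signal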
CNGC inhibitor: counter-screen for NPY-Y2 potentiators: inhibitors of CNG channel activity; shares compounds with NPY-Y2 PAM-ag; HEK293-CNG parental, isoproterenol cAMP, membrane potential fluorescence; inhibition, % at 3.6 µM; 450 compounds, 32% hits; AID 1703;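 active means inhibition above the control-well mean plus 3 SD of those wells, cut at about 22% in these data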;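 further: 0% = DMSO with isoproterenol and 100% = DMSO without isoproterenol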
NPY-Y2 ag 2: NPY-Y2 agonism, counter-screen for Y2 potentiators; shares compounds with NPY-Y2 PAM-ag; HEK293 Y2/CNGC cells, membrane potential fluorescence, agonist mode; activation, % at 3.6 µM; 450 compounds, 56% hits; AID 1710;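 active means activation above the mean of solvent-only control wells plus 3 SD, cut at about 10% in these data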;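 further: cells stimulated by isoproterenol with no NPY added so direct agonism is tested; 0% = DMSO with isoproterenol alone and 100% = NPY at EC100 plus isoproterenol; agonism lowers probe fluorescence through less cAMP and CNG channel opening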
The depositor's hits bear a star; · = no result shown.

SMILES	NPY-Y2 PAM-ag	NPY-Y2 antag	NPY1 pot ag	NPY-Y1 antag	NPY-Y2 confirm	NPY-Y1 potentiator	NPY-Y1 ag 2	CNGC inhibitor	NPY-Y2 ag 2
COCCc1ccc(OCC(O)CNC(C)C)cc1 (stereo unspecified)	65*	0	57	-7	38*	39	34*	8	28*
CN(C)S(=O)(=O)Oc1cccc(C(=O)Nc2ccc(Cl)cc2)c1	48*	2	40	-9	-4	-36	-21	-12	-7
COc1nc(/C=C/N(C)C)c([N+](=O)[O-])c(OC)n1	102*	·	28	·	-1	-3	-6	-18	-10
OC(CNCc1ccc(F)cc1)(c1ccccc1)c1ccc(F)cc1 (stereo unspecified)	-1	9	-8	9	·	·	·	·	·
CN(C)CCCN(C(=O)c1ccc(Br)s1)c1nc2cc3c(cc2s1)OCO3	43*	·	31	8	67*	79*	55*	66*	63*
CCCc1cc(-c2[nH]ncc2-c2ccc(C(=O)OCC)o2)c(O)cc1O	41*	-2	26	-1	20	19	10	13	22*
N#Cc1cc(S(=O)(=O)c2ccc(Cl)cc2)c(N)[nH]c1=O	54*	·	-14	5	0	-2	-4	3	10
CCn1c(=NC(=O)CSC(C)=O)sc2cc(OC)ccc21	34*	-8	46	-9	23	28	43*	29*	41*
O=C(CS(=O)(=O)c1ccccc1)N1CCc2ccccc21	34*	·	28	1	-5	-4	-4	1	3
COc1ccc(NC(=O)CCSCCc2ccccn2)cc1OC	-9	·	2	3	·	·	·	·	·
Cc1ccc2sc(N(CCCN(C)C)C(=O)c3ccc(Br)s3)nc2c1C	52*	·	29	17	69*	78*	84*	62*	65*
C=C(C)CN(CC)C(=O)CC1C(=O)NCCN1CC(C)(C)C (stereo unspecified)	51*	·	17	·	1	11	-1	2	6
Cc1ccc(N2C(=O)/C(=C\c3ccc(C(C)C)cc3)N=C2SC2CCOC2=O)cc1 (stereo unspecified)	-1	1	3	0	·	·	·	·	·
Cc1cc(C(=O)Oc2cccnc2)ccc1[N+](=O)[O-]	-14	-2	-15	2	·	·	·	·	·
COc1cc(OC)c(NC(=O)c2ccccc2F)cc1Cl	-3	·	-8	9	·	·	·	·	·
Cc1ccc(Nc2nc(-c3ccncc3)cs2)cc1	36*	·	31	-15	35*	48*	60*	49*	46*
O=C(Cn1cnc([N+](=O)[O-])c1)Nc1cc(Oc2ccc(Cl)cc2Cl)cc([N+](=O)[O-])c1	34*	-6	22	-5	35*	38	31*	40*	52*
O=C(Nc1ccccc1N1CCOCC1)c1ccc2nc[nH]c2c1	41*	·	21	-13	-7	4	1	7	8
Cc1ccccc1Nc1c(-c2ccc(N3CCOCC3)cc2)nc2cnccn12	39*	·	45	·	68*	76*	52*	48*	68*
COc1cc(C(=O)NNC2=CC(=O)CC(C)(C)C2)cc(OC)c1OC	44*	2	32	-1	3	2	7	6	9
N#CC(C#N)=C(Nc1ccc(F)cc1)SCc1cccc(F)c1	37*	3	4	8	-4	-37	-25	-17	2
O=C(Nc1ccccc1N1CCOCC1)c1cccc(F)c1	-2	·	6	6	·	·	·	·	·
O=C(COC(=O)CCC(=O)c1ccc(Cl)cc1)NCCc1ccccc1	-19	·	1	10	·	·	·	·	·
N#Cc1c(-c2ccc(F)cc2)cc(-c2ccccc2)nc1SCC(=O)NCC(=O)O	71*	·	15	·	-7	-2	-5	-11	2
CCNc1nc(NC(C)C)nc(N(n2cnnc2)S(=O)(=O)c2ccc(C)cc2)n1	6	2	-15	1	·	·	·	·	·
SMILES	NPY-Y2 PAM-ag	NPY-Y2 antag	NPY1 pot ag	NPY-Y1 antag	NPY-Y2 confirm	NPY-Y1 potentiator	NPY-Y1 ag 2	CNGC inhibitor	NPY-Y2 ag 2
O=C(Nc1ccccc1Cl)c1c(F)c(F)c(F)c(F)c1F	32*	2	31	-13	1	15	-3	12	16*
Cc1cccc(NC2=C/C(=N/S(=O)(=O)c3cccs3)c3ccccc3C2=O)c1	-13	-9	-30	-3	·	·	·	·	·
N/C(=N\c1nc2ccccc2o1)NC(=O)c1ccccc1Br	-23	·	-24	·	·	·	·	·	·
CCCN1C2CCCC1CC(NC(=O)Nc1ccc(C(C)C)cc1)C2 (stereo unspecified)	34*	0	14	-7	22	30	19*	28*	24*
COc1ccc(C(=O)C(Sc2nnc(C)c(=O)[nH]2)c2ccc(OC)cc2)cc1 (stereo unspecified)	-9	·	-19	·	·	·	·	·	·
O=C(O)/C=C/C(=O)Nc1ccc(Oc2ccccc2)cc1	-15	·	17	·	·	·	·	·	·
CCN(CC)c1ccc(NC(=O)/C=C\c2ccccc2Cl)cc1	31*	-1	41	-6	17	26	25*	27*	27*
Cc1cc(C)nc(Oc2ccc(Br)cc2)n1	91*	·	-7	·	0	4	-8	1	3
CCCN(c1ccc(C(=O)OC)cc1)S(=O)(=O)c1ccccc1	-8	·	-33	11	·	·	·	·	·
CCN(CC)CCCN(C(=O)c1ccco1)c1nc(-c2ccc(C)cc2)cs1	25*	·	17	11	64*	65*	45*	58*	62*
COc1ccc(-n2c(C)cc(C(=O)COC(=O)Cn3cnc4ccccc43)c2C)cc1	38*	1	26	-5	-4	-42	-18	-8	0
O=C1c2cccc3c(N4CCCCC4)ccc(c23)C(=O)N1c1ccccc1O	-13	·	-14	1	·	·	·	·	·
COc1ccc(NC(=O)c2c(NC(=O)CCC(=O)O)sc(-c3ccccc3)c2C)cc1	-18	·	-5	12	·	·	·	·	·
Cc1ccc(-c2nc(=S)c3c(n2CC2CCCO2)CC(C)(C)OC3)cc1 (stereo unspecified)	-1	5	8	3	·	·	·	·	·
NS(=O)(=O)c1ccc(N/N=C2/CCCCC2C2CCCCC2)c([N+](=O)[O-])c1 (stereo unspecified)	39*	-4	42	2	57*	61*	60*	41*	67*
Cc1ccc(CC2CC(=O)N(c3cc(Cl)ccn3)C2=O)cc1 (stereo unspecified)	-28	·	10	·	·	·	·	·	·
CC(C)OC(=O)C(C)Nc1n[nH]c(=S)[nH]c1=O (stereo unspecified)	73*	·	3	2	1	-2	10	-1	11*
Cn1cnc2c(N/N=C/c3cccs3)ncnc21	64*	·	0	·	-9	-3	-5	-10	-2
COc1cccc(C(=O)N2CCN(C3CCN(Cc4ccccc4)CC3)CC2)c1OC	5	·	8	·	·	·	·	·	·
